Data on 36 molecules can be found in ChEMBL document CHEMBL1153405, “Complementary three-dimensional quantitative structure-activity relationship modeling of binding affinity and functional potency: a study on alpha4beta2 nicotinic ligands” (J Med Chem, 2009).

The target of experiment [1] is T1, Neuronal acetylcholine receptor; alpha4/beta2 (Homo sapiens, UniProt P17787+P43681). Briefly: Agonist activity at human alpha4beta2 nAChR expressed in HEK293 cells assessed as intracellular calcium level by FLIPR assay. In kind it is functional, cell-based. In outline:
(§1)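 HEK-293 cells stably expressing human α4β2 (subunits cloned from IMR32) were grown in DMEM with 10% FBS at 37 °C and 5% CO2. They were plated on poly-D-lysine for 24 h, then loaded with 2 µM fluo-4/AM for 1.5 h at room temperature. Cells were washed into NMDG Ringer (10 mM CaCl2, pH 7.4) and read by FLIPR at 100 pM–100 µM. Background-subtracted responses were normalized to 100 µM (-)-nicotine, giving pEC50 and maximal efficacy; n = 4-8.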
(A change in cytosolic calcium serves as a functional read-out for many receptors and channels.)

Experiment [2] addresses T1, Neuronal acetylcholine receptor; alpha4/beta2. The experiment is described as follows: Displacement of [3H]cytisine from human alpha4beta2 nAChR expressed in HEK293 cells. In kind it is cell-based.
Experiment [3] has the same target. Briefly: Intrinsic activity at human alpha4beta2 nAChR expressed in HEK293 cells assessed as intracellular calcium level by FLIPR assay relative to (-)nicotine. It is filed as cell-based. In outline: as §1

T1 sequence (P17787 whole entry): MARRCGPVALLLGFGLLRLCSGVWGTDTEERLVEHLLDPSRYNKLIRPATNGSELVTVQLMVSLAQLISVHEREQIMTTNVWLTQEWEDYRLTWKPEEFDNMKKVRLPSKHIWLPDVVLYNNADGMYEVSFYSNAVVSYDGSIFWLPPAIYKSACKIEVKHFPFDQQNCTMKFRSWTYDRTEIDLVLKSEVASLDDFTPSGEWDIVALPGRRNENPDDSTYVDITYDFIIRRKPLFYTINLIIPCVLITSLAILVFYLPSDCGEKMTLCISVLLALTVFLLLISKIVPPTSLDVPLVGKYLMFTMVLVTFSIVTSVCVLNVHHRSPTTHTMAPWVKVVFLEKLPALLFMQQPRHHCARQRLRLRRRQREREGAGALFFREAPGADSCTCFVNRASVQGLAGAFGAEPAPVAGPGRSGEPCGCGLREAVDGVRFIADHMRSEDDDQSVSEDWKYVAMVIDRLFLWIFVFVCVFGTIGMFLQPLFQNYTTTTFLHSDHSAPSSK
T1 sequence (P43681 whole entry): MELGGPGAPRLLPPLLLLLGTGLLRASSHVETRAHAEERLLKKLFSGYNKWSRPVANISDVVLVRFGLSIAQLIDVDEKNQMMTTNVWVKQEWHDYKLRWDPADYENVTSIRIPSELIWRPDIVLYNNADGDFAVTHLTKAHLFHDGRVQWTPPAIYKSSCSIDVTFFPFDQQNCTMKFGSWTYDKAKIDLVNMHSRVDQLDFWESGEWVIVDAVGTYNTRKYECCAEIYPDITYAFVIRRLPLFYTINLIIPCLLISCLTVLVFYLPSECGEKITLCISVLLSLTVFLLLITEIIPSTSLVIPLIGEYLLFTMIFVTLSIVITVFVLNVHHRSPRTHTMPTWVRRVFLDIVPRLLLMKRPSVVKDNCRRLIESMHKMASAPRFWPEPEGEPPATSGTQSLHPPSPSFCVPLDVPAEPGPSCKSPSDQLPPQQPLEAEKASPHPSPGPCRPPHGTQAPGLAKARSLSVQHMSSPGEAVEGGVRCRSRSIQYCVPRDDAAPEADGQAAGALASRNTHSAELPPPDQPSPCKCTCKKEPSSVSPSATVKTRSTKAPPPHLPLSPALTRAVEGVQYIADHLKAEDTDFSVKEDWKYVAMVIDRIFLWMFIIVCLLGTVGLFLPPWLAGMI

Turning to `Brc1ccc(N2CCNCC2)cn1`, the EC50 (usually the concentration that produces a half-maximal response) in experiment [1] is 2.51 µM. Also, the IC50 (in general, the concentration that inhibits the measured activity by half) in experiment [2] was 0.182 µM. For the same molecule, the Efficacy in experiment [3] was 129%.

Consider `Cc1ncc(N2CCNCC2)cc1Cl`, for which, in experiment [1], the EC50 is 26.9 µM. The molecule also had an IC50 in experiment [2] of 0.525 µM. Besides, the Efficacy in experiment [3] turned out to be 74%.

In the case of `COc1cncc(N2CCCNCCC2)c1`, in experiment [1], the EC50 is 0.12 µM. In experiment [2], this molecule showed an IC50 of 0.001 µM. For the same molecule, the Efficacy in experiment [3] was 89%.

On to `Clc1cncc(N2CCNCC2)c1`, for which, in experiment [1], the EC50 is 22.9 µM. In addition, in experiment [3], the Efficacy was 41%.

In the case of `Oc1cc(N2CCCNCC2)cnc1I`, the EC50 in experiment [1] was 0.479 µM. Moreover, in experiment [2], the IC50 was 0.0219 µM. For the same molecule, the Efficacy in experiment [3] came out at 104%.

Take `CCSc1ccc(N2CCCNCC2)cn1`: the EC50 in experiment [1] was 4.47 µM. For the same molecule, the IC50 in experiment [2] is 0.17 µM. Besides, the Efficacy in experiment [3] is 53%.

With `NC(=O)c1cncc(N2CCCNCC2)c1`, the EC50 in experiment [1] was 12.9 µM. The molecule also gave an IC50 in experiment [2] of 0.02 µM. The Efficacy in experiment [3] stood at 56%.

Take `CCOc1cc(N2CCCNCC2)cnc1Br`: the EC50 in experiment [1] was 0.257 µM. The molecule also had an IC50 in experiment [2] of 0.000871 µM. Besides, the Efficacy in experiment [3] was 78%.

Take `Clc1cncc(OC2CCCNC2)c1` (stereo not drawn): in experiment [1], the EC50 was 1.41 µM. Further, in experiment [2], the IC50 was 0.24 µM. Moreover, the Efficacy in experiment [3] is 15%.

Consider `Clc1ncc(N2CCNCC2)cc1Br`, for which the EC50 in experiment [1] was 7.94 µM. This molecule also showed an IC50 in experiment [2] of 0.229 µM. For the same molecule, the Efficacy in experiment [3] was found to be 98%.

On to `COc1ccc(N2CCCNCC2)cn1`, for which, in experiment [1], the EC50 was 11 µM. The molecule also showed a half-maximal inhibitory concentration (IC50) in experiment [2] of 0.17 µM. Moreover, in experiment [3], the Efficacy came to 88%.

For the molecule `Brc1ccc(N2CCCNCC2)cn1`, the EC50 in experiment [1] was 0.0646 µM. In experiment [2], this molecule showed an IC50 of 0.001 µM. Also, the Efficacy in experiment [3] came to 88%.

Regarding `c1cncc(OC2CCCNC2)c1` (stereo not drawn), in experiment [1], the EC50 is 32.4 µM. This molecule gave an IC50 in experiment [2] of 0.191 µM. For the same molecule, the Efficacy in experiment [3] turned out to be 22%.

On to `COc1cncc(C2=CC3CCCC(C2)N3)c1` (stereo not drawn), for which the EC50 in experiment [1] was 4.37 µM. Besides, the IC50 in experiment [2] was 0.00302 µM. Besides, in experiment [3], the Efficacy is 13%.

Turning to `Clc1ncc(N2CCCNCC2)cc1Br`, the EC50 in experiment [1] is 0.0575 µM. Moreover, the IC50 in experiment [2] was 0.00141 µM. Moreover, the Efficacy in experiment [3] was 85%.

Take `C=COc1cc(N2CCCNCC2)cnc1Br`: the EC50 in experiment [1] is 0.11 µM. The same molecule showed an IC50 in experiment [2] of 0.000646 µM. Besides, the Efficacy in experiment [3] is 80%.

Regarding `COc1cncc(N2CCCNCC2)c1`, in experiment [1], the EC50 is 1.41 µM. In addition, the IC50 in experiment [2] is 0.00191 µM. In experiment [3], the Efficacy turned out to be 66%.

Consider `Brc1cncc(N2CCCNCCC2)c1`, for which the EC50 in experiment [1] was 0.182 µM. This molecule also had an IC50 in experiment [2] of 0.00282 µM. The Efficacy in experiment [3] was 73%.

With `C1=C(c2cccnc2)CC2CCC1N2` (stereo not drawn), in experiment [1], the EC50 was 1 µM. In experiment [2], this molecule showed an IC50 of 0.00676 µM. Besides, the Efficacy in experiment [3] is 66%.

As for `COCCOc1cncc(N2CCCNCC2)c1`, the EC50 in experiment [1] was 8.71 µM. This molecule had an IC50 in experiment [2] of 0.0024 µM. The Efficacy in experiment [3] amounted to 42%.

With `c1cncc(N2CCCNCC2)c1`, the EC50 in experiment [1] is 0.229 µM. In addition, in experiment [3], the Efficacy worked out at 94%.

In the case of `c1cncc(OC2CCNC2)c1` (stereo not drawn), the EC50 in experiment [1] is 28.8 µM. In experiment [2], this molecule showed an IC50 of 0.1 µM. In experiment [3], the Efficacy was determined as 54%.

Regarding `C=COc1cncc(N2CCCNCC2)c1`, the EC50 in experiment [1] was 1.1 µM. In experiment [2], this molecule showed an IC50 of 0.00501 µM. In addition, the Efficacy in experiment [3] was 61%.

Take `c1cncc(N2CCCNCCC2)c1`: in experiment [1], the EC50 was 0.0363 µM. Moreover, the IC50 in experiment [2] is 0.000891 µM. Moreover, the Efficacy in experiment [3] turned out to be 78%.

Consider `C=COc1cc(N2CCCNCCC2)cnc1Br`, for which the EC50 in experiment [1] is 0.24 µM. Besides, the concentration for half-maximal inhibition (IC50) in experiment [2] was 0.00038 µM. Also, the Efficacy in experiment [3] amounted to 90%.

Regarding `COc1cc(N2CCCNCC2)cnc1Cl`, the EC50 in experiment [1] was 0.0912 µM. The IC50 in experiment [2] is 0.000676 µM. The Efficacy in experiment [3] amounted to 116%.

With `COc1cc(N2CCNCC2)cnc1Br`, the EC50 in experiment [1] was 17 µM. Besides, the Efficacy in experiment [3] stood at 68%.

On to `Oc1cncc(N2CCCNCC2)c1`, for which the EC50 in experiment [1] is 0.141 µM. In experiment [2], this molecule had an IC50 of 0.0024 µM. Besides, the Efficacy in experiment [3] is 120%.

Regarding `Clc1cncc(N2CCCNCCC2)c1`, the concentration for a half-maximal effect (EC50) in experiment [1] was 0.17 µM. This molecule also showed an IC50 in experiment [2] of 0.002 µM. Also, the Efficacy in experiment [3] was 103%.

`c1cncc(OC[C@@H]2CCN2)c1` gave an IC50 in experiment [2] of 0.00151 µM. That is a single-digit nanomolar value.

For the molecule `c1ccc2ncc(N3CCCNCC3)cc2c1`, the EC50 in experiment [1] is 3.63 µM. In experiment [2], this molecule gave an IC50 of 0.00661 µM. In addition, the Efficacy in experiment [3] was 33%.

On to `Brc1ccc(N2CCCNCCC2)cn1`, for which the EC50 in experiment [1] was 0.00129 µM. Besides, the IC50 in experiment [2] is 0.000447 µM. For the same molecule, the Efficacy in experiment [3] came to 139%.

Consider `C/C=C\Oc1cncc(N2CCCNCC2)c1`, for which the EC50 in experiment [1] is 2.09 µM. The molecule further gave an IC50 in experiment [2] of 0.00129 µM. Besides, in experiment [3], the Efficacy came to 45%.

As to `C1=C(c2cccnc2)CC2CCCC1N2` (stereo not drawn), in experiment [1], the EC50 was 1.2 µM. In experiment [2], this molecule showed an IC50 of 0.00447 µM. Moreover, in experiment [3], the Efficacy stood at 34%.

Consider `C=COc1cncc(N2CCNCC2)c1`, for which the EC50 in experiment [1] was 7.59 µM. In experiment [2], the IC50 was 0.191 µM. Moreover, in experiment [3], the Efficacy amounted to 18%.

On to `Clc1cc(N2CCCNCC2)cnc1Br`, for which the EC50 in experiment [1] was 0.0151 µM. The IC50 in experiment [2] was 0.00141 µM. Besides, the Efficacy in experiment [3] was determined as 102%.
